Laboratory results reported in publication PMC4805660 (Theranostics, 2016).
Counter-ions that a name gives are not always drawn.

Assays:
Format in all cases: in vivo, NMRI nu/nu mice
MPC-mCherry tumors [1] = assay: Renal; conditions: for DAred, reduction of renal dopamine excretion [14-28 days pci] / NEred, reduction of renal norepinephrine excretion [14-28 days pci] / NMNred, reduction of renal normetanephrine excretion [14-28 days pci]: doxorubicin 6.9 µmol/kg, AN-238 0.2 µmol/kg, [^177Lu]Lu-DOTATATE 80 MBq/animal, urine LC-MS/MS, compared to control, mean ± SEM
[2] = Body weight monitoring in treated mice; conditions: doxorubicin 6.9 µmol/kg, AN-238 0.2 µmol/kg, [^177Lu]Lu-DOTATATE 80 MBq/animal
How it was run: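 Mice carrying growing MPC-mCherry tumours (5 ± 3 mm diameter) were grouped by similar mean tumour volume and randomly assigned to control or therapy; treatment began 15 days pci. Test compounds in Infesol 15 given via tail vein at 0.3 mL/30 g body weight. Three independent experiments followed an identical protocol, with data pooled.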

MPC-mCherry tumors [3] = assay: ^177Lu activity in MPC-mCherry tumors after treatment, monitored by PLI; conditions: not decay-corrected, 80 MBq/animal
How it was run: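 Radioligand was made by heating [177Lu]LuCl3 (pH 5.2, NH4OAc) with 14 nmol peptide at 90 °C for 20 min, giving >97% HPLC radiochemical purity. 80 MBq (1.2 nmol)/mouse was given by tail vein in Infesol 15 from 15 days pci. Tumour ROIs were thresholded on mCherry/reference fluorescence (signal/background 2). PLI signal was expressed as effective and decay-corrected 177Lu activity.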

| half-life of effective ^177Lu activity in tumors (MPC-mCherry tumors [3]) | Compound | DAred, reduction of renal dopamine excretion [14-28 days pci] (MPC-mCherry tumors [1]) | NEred, reduction of renal norepinephrine excretion [14-28 days pci] (MPC-mCherry tumors [1]) | NMNred, reduction of renal normetanephrine excretion [14-28 days pci] (MPC-mCherry tumors [1]) | body weight change after treatment [2] | fold more effective in reducing overall renal monoamine excretion compared to doxorubicin and AN-238 (MPC-mCherry tumors [1]; 14-28 days pci) |
| --- | --- | --- | --- | --- | --- | --- |
|  | COc1cccc2c1C(=O)c1c(O)c3c(c(O)c1C2=O)C[C@@](O)(C(=O)CO)C[C@@H]3O[C@H]1C[C@H](N)[C@H](O)[C@H](C)O1 [doxorubicin, doxorubicin hydrochloride] | 31.5 ± 11.3% | 74.8 ± 7.5 % | 77.3 ± 5.1 % | tended to decrease immediately |  |
| 48 h | [^177Lu]Lu-DOTA-(Tyr^3)octreotate [[^177Lu]Lu-DOTATATE] | 97.2 ± 0.9 % | 99.6 ± 1.9 % | 100 ± 0.7 % |  | 2 fold |
